Assay [1] can be described thus: inhibitors of TNFa-induced NFkB p65 translocation, primary screen, imaging, HUVEC, MLSMR starter and 10KST1 sets (AID 438;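 active = inhibition above 20% together with a positive visual image hit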;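 note: compound added about 3h40 before a 20 min TNFalpha stimulation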;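 for inhibition: signal is the nuclear over cytoplasmic p65 intensity ratio per well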). As to conditions: HUVEC TNFa-induced p65 nuclear translocation; cell count: measured here: nuclei count (cytotoxicity indicator), at 2.08 µM; inhibition: at 2 µM, stronger effect = higher value, 0% TNFa-plus-vehicle, 100% no-TNFa wells.
A short description of assay [2]: inhibitors of E-selectin induction by TNFa, primary screen, imaging, HUVEC, immunofluorescence, MLSMR starter and 10KST1 sets (AID 487;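 active = visually confirmed hit in the image check and inhibition above 20%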;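 for inhibition: signal is fraction of cell area covered by stained E-selectin grains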;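 for nuclei count: 100% = median nuclei count of all wells on the same plate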). As to conditions: HUVEC TNFalpha-induced E-selectin immunofluorescence imaging, at 2 µM; inhibition: stronger effect = higher value; nuclei count: measured here: cell number, toxicity.
The nature of assay [3]: DUSP6 inhibitors restoring Erk phosphorylation by chemical complementation, primary imaging in DUSP6-transfected HeLa (AID 609;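 active = compounds giving at least 50% inhibition in the cell-based MKP-3 phosphatase rescue imaging test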;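 for inhibition: phospho-Erk level distribution per well compared with pooled transfected vehicle control wells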). As to conditions: HeLa MKP-3 transfected, phospho-Erk imaging KS statistic, at 10 µM, cells stimulated with TPA for 15 min.
The target in assay [4] is Dual specificity protein phosphatase 6 (Homo sapiens) (UniProt Q16828). The assay is described as above. As to conditions: HeLa MKP-3 transfected, phospho-Erk imaging KS statistic; at 10 µM; stronger effect = higher value; cells stimulated with TPA for 15 min.
Chain of Dual specificity protein phosphatase 6 (Homo sapiens) (Q16828 whole entry, looked up): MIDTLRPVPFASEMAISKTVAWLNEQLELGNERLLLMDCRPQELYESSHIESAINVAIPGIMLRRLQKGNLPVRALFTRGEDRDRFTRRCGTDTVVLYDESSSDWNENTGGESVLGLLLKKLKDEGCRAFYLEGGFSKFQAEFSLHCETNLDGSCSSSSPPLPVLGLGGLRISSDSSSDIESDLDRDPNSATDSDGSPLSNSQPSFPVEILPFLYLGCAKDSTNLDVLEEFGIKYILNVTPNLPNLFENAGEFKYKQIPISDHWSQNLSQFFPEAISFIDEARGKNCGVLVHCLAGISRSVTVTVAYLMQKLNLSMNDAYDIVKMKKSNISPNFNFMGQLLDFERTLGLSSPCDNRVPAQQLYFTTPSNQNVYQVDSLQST
Assay [5] has as its target Voltage-gated potassium channel subunit beta-2 (Rattus norvegicus) (UniProt P62483). The assay can be described thus: KvBeta enzyme negative modulators, primary screen, biochemical, NADPH fluorescence (AID 622;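 active = fluorescence slope higher than the sample average by over 3 SD, cut at about -0.22 in these data, passing the limit was not always enough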;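 note: slope of raw intensity against log time taken from 70 to 1610 s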). As to conditions: recombinant KvBeta, 4-cyanobenzaldehyde reduction, at 10 µM, stronger effect = higher value.
Assay [6] has the same target. Briefly: KvBeta positive modulators, primary screen, biochemical, NADPH fluorescence (AID 623).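 Note: fluorescence intensity change per second fitted from 20 to 320 s.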 As to conditions: Recombinant KvBeta, NADPH fluorescence decrease slope, 10 min; at 10 µM; stronger effect = lower value.
Assay [7] concerns the target Muscarinic acetylcholine receptor M4 (Homo sapiens) (UniProt P08173). The assay can be described thus: compounds altering M4/GIRK thallium flux, either direction, primary screen, M4 allosteric agonist project, cell-based, HEK293 M4/GIRK, BTC-AM (AID 625;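 active = fluorescence slope after compound addition differing from the mean of all tested samples at 99.7% confidence, mostly higher but some lower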;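 note: thallium influx through GIRK channels coupled to M4 in HEK293 cells with BTC-AM dye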). As to conditions: at 10 µM, actives lie on both sides. Put shortly: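 Material: HEK293 cells with M4 receptor and GIRK channels; Times: cells overnight at 37 °C, BTC-AM loading 1 h, reads 2 min total; Technique: kinetic BTC-AM fluorescence sampled at 1 Hz, 10 s pre-addition baseline; Read-out basis: slope over 15–24 s of trace normalized to starting intensity; Controls: carbachol positive, DMSO negative.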

Assay [8] can be described thus: inhibitors of larval lipid processing in zebrafish, primary screen, whole organism, PED6 fluorescence, gall bladder and intestine (AID 686;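 active = a full or partial loss of lipid-probe fluorescence in the fish gall bladder, intestine or both, judged by eye; inactive = no fluorescence loss, or compound toxic to the fish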;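 note: larvae 5 to 7 days old with five fish per well; signal comes from phospholipase A2 cleavage of quenched PED6 carried via bile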). As to conditions: Zebrafish larvae PED6 lipid processing, fluorescence scoring; screened at 20 µM (by protocol). In short, it runs like this:
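Incubation: overnight exposure of larvae to compound plus PED6 / Test system: live zebrafish larvae aged 5-7 days, whole organism / Amount: 5 larvae per well / Read-out basis: visual per-well fluorescence inhibition score / Signal: visual fluorescence microscopy scoring of gall bladder, gut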

Assay [9] is described as follows: inhibitors of Chlamydomonas gravitaxis, primary screen, whole organism, Chlamydomonas reinhardtii, WT vs cilia-less mutant, absorbance, 96-well (AID 463189;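 active = inhibition at or above 50% relative to wild type and mutant plate controls; inactive = inhibition below 50%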;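 note: 0% = wild type cc124 cells in DMSO and 100% = ciliumless bld1 mutant cells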). As to conditions: OD600 absorbance, 2 days, at 10 µM, stronger effect = higher value.
Setting [10] is: measured here: cell density z-score.
The mark [11] stands for this setting: measured here: nuclear c-Myc green intensity z-score.
The mark [12] stands for this setting: measured here: nuclear pErk red intensity z-score, stronger effect = higher value.

Structures are written as SMILES. The source made the active and inactive calls.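 Rule for the calls, unless noted: active = NADPH fluorescence slope more negative than the mean of all samples by about 3 SD, 99.7% confidence; inactive = the rest.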

Chain of Voltage-gated potassium channel subunit beta-2 (Rattus norvegicus) (P62483 whole entry, looked up): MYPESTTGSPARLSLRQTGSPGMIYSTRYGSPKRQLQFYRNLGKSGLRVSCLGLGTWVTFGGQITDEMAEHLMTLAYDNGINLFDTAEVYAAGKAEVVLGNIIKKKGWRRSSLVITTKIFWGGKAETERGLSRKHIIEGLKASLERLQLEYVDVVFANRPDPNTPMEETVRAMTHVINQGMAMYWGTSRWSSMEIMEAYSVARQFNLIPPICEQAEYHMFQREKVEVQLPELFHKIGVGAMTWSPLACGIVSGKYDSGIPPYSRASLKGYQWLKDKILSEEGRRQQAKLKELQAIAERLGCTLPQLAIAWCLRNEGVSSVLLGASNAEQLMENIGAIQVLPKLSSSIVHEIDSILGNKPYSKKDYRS
Chain of Muscarinic acetylcholine receptor M4 (Homo sapiens) (P08173 whole entry, looked up): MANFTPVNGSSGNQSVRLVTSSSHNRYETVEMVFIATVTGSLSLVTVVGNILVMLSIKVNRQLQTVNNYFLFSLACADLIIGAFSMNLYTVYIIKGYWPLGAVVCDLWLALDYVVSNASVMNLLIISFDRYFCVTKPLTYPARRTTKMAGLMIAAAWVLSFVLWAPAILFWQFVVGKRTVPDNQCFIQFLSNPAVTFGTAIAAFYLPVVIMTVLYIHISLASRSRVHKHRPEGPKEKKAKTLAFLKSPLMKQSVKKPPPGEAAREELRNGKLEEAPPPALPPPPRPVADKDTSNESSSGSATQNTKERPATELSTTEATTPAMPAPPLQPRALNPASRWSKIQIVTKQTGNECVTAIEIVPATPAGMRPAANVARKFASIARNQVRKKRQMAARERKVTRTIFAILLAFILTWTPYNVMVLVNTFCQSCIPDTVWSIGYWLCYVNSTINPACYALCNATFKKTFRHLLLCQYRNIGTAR

Broadly, the inhibition is the change of the read-out against control, counted positive when it falls. Regarding `CC12CN3CC(C)(CN(C1)C3c1ccc(Cl)cc1Cl)C2O` (stereo unspecified), the cell count in assay [1] is 486. Moreover, the inhibition in [1] was -4% (inactive); in assay [2], -90.6% (inactive); in assay [4], -0.584% (inactive); in assay [9], -8.3% (inactive). Further, the nuclei count in assay [2] amounted to 121%. Also, the z-score in assay [3] (setting [10]) was -2.88; in [3] (setting [11]) it was 1.19; in assay [3] (setting [12]) it was -1.32. Besides, the fluorescence slope in assay [5] was -0.52 (inactive); in assay [7], 0.0049 (inactive). Also, in assay [6], the NADPH fluorescence slope is -6.5e-05 (inactive). In addition, the call in [8] was inactive.
Consider `O=C1c2ccccc2C(=O)N1c1ncccn1`, for which the cell count in assay [1] was found to be 500. In addition, the inhibition in [1] was -8.5% (inactive); in assay [2], -89% (inactive); in assay [4] it was 1.42% (inactive); in [9] it was 3.86% (inactive). The compound further registered a nuclei count in [2] of 138%. For the same compound, the figures for the z-score in assay [3] (setting [10]), in [3] (setting [11]) and in assay [3] (setting [12]) were -0.519, -0.638 and 0.031, respectively. Besides, the fluorescence slope in [5] is -0.454 (inactive); in [7], 0.00418 (inactive). The NADPH fluorescence slope in assay [6] is -0.000107 (inactive). The result in [8] was inactive.
Regarding `COCCNc1nc2c(c(=O)n(C)c(=O)n2C)n1Cc1cccc(C(F)(F)F)c1`, the cell count in assay [1] is 698. Moreover, the inhibition in assay [1] is 3% (inactive); in assay [2] it was -94.2% (inactive); in assay [4] it was 7.93% (inactive); in assay [9], 36.2% (inactive). The compound further registered a nuclei count in assay [2] of 95.8%. The results for the z-score in assay [3] (setting [10]), in assay [3] (setting [11]) and in [3] (setting [12]) were 0.711, -1.37 and -0.346, respectively. The values for the fluorescence slope in assay [5] and in assay [7] were -0.559 (inactive) and 0.00743 (inactive), respectively. Besides, the NADPH fluorescence slope in assay [6] was -8e-05 (inactive). Moreover, the outcome in assay [8] was inactive.
For the compound `O=C1NC(=O)C(c2cn(-c3ccccc3)nc2-c2ccc(F)cc2)N1` (stereo unspecified), the cell count in assay [1] was found to be 664. The inhibition in assay [1] is 1.3% (inactive); in assay [2], -12.6% (inactive); in assay [4], 3.49% (inactive); in [9] it was 2.79% (inactive). Further, in assay [2], the nuclei count is 115%. Moreover, the z-score in assay [3] (setting [10]) is 0.135; in assay [3] (setting [11]), -0.561; in assay [3] (setting [12]), -0.862. The fluorescence slope in assay [5] is -0.46 (inactive); in assay [7], 0.005 (inactive). In addition, the NADPH fluorescence slope in assay [6] was -5.3e-05 (inactive). For the same compound, the outcome in assay [8] was inactive.
For `CC(=O)C1=C(O)C(=O)N(c2ccc(S(N)(=O)=O)cc2)C1c1ccccc1F` (stereo unspecified), the cell count in [1] came out at 382. Besides, the inhibition was -5.4% (inactive) in assay [1], 14.5% (inactive) in assay [2], 11.9% (inactive) in assay [4] and -4.73% (inactive) in assay [9]. In assay [2], this compound showed a nuclei count of 138%. Further, the z-score in assay [3] (setting [10]) was -0.839; in assay [3] (setting [11]), -1.6; in assay [3] (setting [12]), 0.715. For the same compound, the fluorescence slope is -0.476 (inactive) in assay [5] and 0.00408 (inactive) in assay [7]. Besides, the NADPH fluorescence slope in assay [6] is -0.000111 (inactive). In [8], the compound was classed as inactive.
For `CN1CC2(C)CN(C(c3ccccc3)c3ccccc3)CC(C)(C1)C2O` (stereo unspecified), the cell count in assay [1] is 529. The inhibition in [1] is -8.9% (inactive); in [2], -136% (inactive); in assay [4] it was 3.42% (inactive); in assay [9], -0.999% (inactive). The nuclei count in [2] worked out at 154%. Further, the z-score is 1.6 in assay [3] (setting [10]), -0.0767 in assay [3] (setting [11]) and -1.37 in assay [3] (setting [12]). The fluorescence slope in [5] was -0.479 (inactive); in [7], 0.00415 (inactive). For the same compound, the NADPH fluorescence slope in assay [6] is -8.8e-05 (inactive). Further, the call in [8] was inactive.
Turning to `COc1ccc(C(=O)CCN2CCCCCC2)cc1`, in assay [1], the cell count is 387. Also, the inhibition is -7.4% (inactive) in assay [1], -32.1% (inactive) in assay [2], 5.42% (inactive) in assay [4] and -0.057% (inactive) in assay [9]. Moreover, the nuclei count in assay [2] was determined as 148%. For the same compound, the z-score in [3] (setting [10]) is -0.26; in assay [3] (setting [11]), -0.113; in assay [3] (setting [12]), -0.00775. In addition, the fluorescence slope in [5] is -0.438 (inactive); in assay [7], 0.00485 (inactive). Further, the NADPH fluorescence slope in [6] was -0.000102 (inactive). In [8], the outcome is “inactive; toxic”.

For the origin of these results see PubChem BioAssay.
